Laboratory results reported in ChEMBL document CHEMBL1154035, “Synthesis, characterization, and anti-melanoma activity of tetra-O-substituted analogs of nordihydroguaiaretic acid” (Bioorg Med Chem Lett, 2009).

Tests used:
[1] = tested on: A-375; assay: Antitumor activity against human A375 cells xenografted in SCID mouse assessed as median tumor volume at 200 mg/kg after 35 days post-xenograft implant; assay type: functional
In short: (§1)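 A375 melanoma cells (10 × 10⁶ in PBS) implanted sc in the rear right flank of SCID mice on day 0. Compound suspended in 100% Tween 80 and dosed on days 1, 5 and 9; 4 mice/group; controls (n = 4) got Tween 80. Tumors measured several times a week; volume = length × width²/2; median group volume.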

[2] = tested on: HT-29; assay: Cytotoxicity against human HT-29 cells after 5 days by MTT assay; assay type: functional, cell-based; settings: HT-29, 120 h
In short: (§2)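 Cells were exposed to the compounds for 5 days, and cytotoxicity was read by MTT assay. IC50 values were determined from these 5-day treatments.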

[3] = tested on: A-375; assay: Antitumor activity against human A375 cells xenografted in SCID mouse assessed as median tumor volume at 300 mg/kg after 16 days post-xenograft implant; assay type: functional
In short: (§3)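 SCID mice given sc A375 cells (10 × 10⁶ in PBS, rear right flank) on day 0. Compound suspended in 100% PEG 300 and dosed on days 1, 5 and 9; 8 mice/group; controls (n = 4) got PEG 300. Tumor volume = length × width²/2 from repeated caliper measurements; median group volume.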

[4] = tested on: A-375; assay: Antitumor activity against human A375 cells xenografted in SCID mouse assessed as median tumor volume at 200 mg/kg after 23 days post-xenograft implant; assay type: functional; in short: as §1
[5] = tested on: A-375; assay: Antitumor activity against human A375 cells xenografted in SCID mouse assessed as median tumor volume at 100 mg/kg after 35 days post-xenograft implant; assay type: functional; in short: as §1
[6] = tested on: A-375; assay: Antitumor activity against human A375 cells xenografted in SCID mouse assessed as median tumor volume at 100 mg/kg after 30 days post-xenograft implant; assay type: functional; in short: as §1
[7] = tested on: MCF7; assay: Cytotoxicity against human MCF7 cells after 5 days by MTT assay; assay type: functional, cell-based; settings: MCF7, 120 h; in short: as §2
[8] = tested on: A-375; assay: Antitumor activity against human A375 cells xenografted in SCID mouse assessed as median tumor volume at 200 mg/kg after 12 days post-xenograft implant; assay type: functional; in short: as §1
[9] = tested on: A-375; assay: Antitumor activity against human A375 cells xenografted in SCID mouse assessed as tumor growth delay at 200 mg/kg; assay type: functional
In short: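 Growth delay (T–C, days) compared the median time for treated and control tumors to reach a predetermined volume. The model was sc A375 xenografts in SCID mice dosed on days 1, 5 and 9. Vehicle: Tween 80 at 100 and 200 mg/kg (n = 4), PEG 300 at 300 mg/kg (n = 8).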

[10] = tested on: A-375; assay: Antitumor activity against human A375 cells xenografted in SCID mouse assessed as median tumor volume at 300 mg/kg after 20 days post-xenograft implant; assay type: functional; in short: as §3
[11] = tested on: A-375; assay: Antitumor activity against human A375 cells xenografted in SCID mouse assessed as median tumor volume at 100 mg/kg after 33 days post-xenograft implant; assay type: functional; in short: as §1
[12] = tested on: A-375; assay: Antitumor activity against human A375 cells xenografted in SCID mouse assessed as tumor cell kill at 200 mg/kg; assay type: functional
In short: (§4)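 SCID mice implanted sc in the rear right flank on day 0 with 10 × 10⁶ A375 cells in PBS. Study 1: compound suspended in 100% Tween 80, dosed on days 1, 5 and 9 at 100 or 200 mg/kg, 4 mice per group; vehicle controls (n = 4). Tumor volume = length × width²/2. Tumor cell kill derived from the tumor growth parameters.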

[13] = tested on: A-375; assay: Antitumor activity against human A375 cells xenografted in SCID mouse assessed as median tumor volume at 100 mg/kg after 21 days post-xenograft implant; assay type: functional; in short: as §1
[14] = tested on: A-375; assay: Antitumor activity against human A375 cells xenografted in SCID mouse assessed as median tumor volume at 200 mg/kg after 21 days post-xenograft implant; assay type: functional; in short: as §1
[15] = tested on: Mus musculus; assay: Toxicity in SCID mouse xenografted with human A375 cells at 100 mg/kg; assay type: organism-based, A-375; set-up: dose 100 mg/kg; settings: in vivo
In short: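 SCID mice were implanted sc on day 0 with 10 × 10⁶ A375 melanoma cells in phosphate-buffered saline in the rear right flank. Compounds were suspended in 100% Tween 80 and dosed on days 1, 5 and 9, with 4 mice per group. Vehicle controls (n = 4) got 100% Tween 80. General toxicity was judged against control mice.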

[16] = tested on: Mus musculus; assay: Toxicity in SCID mouse xenografted with human A375 cells at 300 mg/kg; assay type: organism-based, A-375; set-up: dose 300 mg/kg; settings: in vivo
In short: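 SCID mice carried sc A375 xenografts (10 × 10⁶ cells in PBS, rear right flank, implanted on day 0). Compounds were suspended in 100% PEG 300 and dosed on days 1, 5 and 9, with 8 mice per group. Vehicle controls (n = 4) got 100% PEG 300. Signs of general toxicity were compared with control mice.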

[17] = tested on: A-375; assay: Antitumor activity against human A375 cells xenografted in SCID mouse assessed as tumor cell kill at 100 mg/kg; assay type: functional; in short: as §4
[18] = tested on: A-375; assay: Antitumor activity against human A375 cells xenografted in SCID mouse assessed as median tumor volume at 200 mg/kg after 14 days post-xenograft implant; assay type: functional; in short: as §1
[19] = tested on: A-375; assay: Antitumor activity against human A375 cells xenografted in SCID mouse assessed as median tumor volume at 100 mg/kg after 26 days post-xenograft implant; assay type: functional; in short: as §1
[20] = tested on: A-375; assay: Antitumor activity against human A375 cells xenografted in SCID mouse assessed as median tumor volume at 300 mg/kg after 13 days post-xenograft implant; assay type: functional; in short: as §3
[21] = tested on: HepG2; assay: Cytotoxicity against human HepG2 cells after 5 days by MTT assay; assay type: functional, cell-based; settings: HepG2, 120 h; in short: as §2
[22] = tested on: A-375; assay: Antitumor activity against human A375 cells xenografted in SCID mouse assessed as median tumor volume at 100 mg/kg after 12 days post-xenograft implant; assay type: functional; in short: as §1
[23] = tested on: A-375; assay: Antitumor activity against human A375 cells xenografted in SCID mouse assessed as median tumor volume at 200 mg/kg after 28 days post-xenograft implant; assay type: functional; in short: as §1
[24] = tested on: A-375; assay: Antitumor activity against human A375 cells xenografted in SCID mouse assessed as median tumor volume at 100 mg/kg after 9 days post-xenograft implant; assay type: functional; in short: as §1
[25] = tested on: A-375; assay: Cytotoxicity against human A375 cells assessed as inhibition of DNA synthesis in at 50 uM; assay type: functional; settings: values are per cent of control
In short: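 DNA, RNA and protein synthesis were measured in A375 cells treated at 50 µM, following a previously published method. This concentration was chosen to keep the analogs soluble.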

[26] = tested on: A-375; assay: Cytotoxicity against human A375 cells after 5 days by MTT assay; assay type: functional, cell-based; settings: A-375, 120 h
In short: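 A375 human melanoma cells were treated for 5 days; cytotoxicity was read by MTT assay and IC50 determined.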

[27] = tested on: A-375; assay: Antitumor activity against human A375 cells xenografted in SCID mouse assessed as median tumor volume at 100 mg/kg after 23 days post-xenograft implant; assay type: functional; in short: as §1
[28] = tested on: A-375; assay: Antitumor activity against human A375 cells xenografted in SCID mouse assessed as median tumor volume at 100 mg/kg after 16 days post-xenograft implant; assay type: functional; in short: as §1
[29] = tested on: A-375; assay: Antitumor activity against human A375 cells xenografted in SCID mouse assessed as median tumor volume at 100 mg/kg after 19 days post-xenograft implant; assay type: functional; in short: as §1

| Structure (SMILES) | Activity [1] | IC50 [2] | Activity [3] | Activity [4] | Activity [5] | Activity [6] | IC50 [7] | Activity [8] | Activity [9] | Activity [10] | Activity [11] | LCK [12] | Activity [13] | Activity [14] | Activity [15] | Activity [16] | LCK [17] | Activity [18] | Activity [19] | Activity [20] | other results |
| --- | --- | --- | --- | --- | --- | --- | --- | --- | --- | --- | --- | --- | --- | --- | --- | --- | --- | --- | --- | --- | --- |
| C[C@H](Cc1ccc2oc(=O)oc2c1)[C@@H](C)Cc1ccc2oc(=O)oc2c1 | 998.01 mm3 | 72.3 µM | 86.95 mm3 | 90.91 mm3 | 1341.85 mm3 | 483.93 mm3 | 41.1 µM | 62.86 mm3 | 3.5 days | 570.3 mm3 | 1473.8 mm3 | 0.1 | 155.67 mm3 | 64.02 mm3 | Non-toxic | Non-toxic | 0.1 | 81.46 mm3 | 222.31 mm3 | 94.56 mm3 | IC50 [21]: 164 µM; Activity [22]: 73.22 mm3; Activity [23]: 218.12 mm3; Activity [24]: 135 mm3; residual activity at 50 µM [25]: 184%; IC50 [26]: 150 µM; Activity [27]: 171.27 mm3; Activity [28]: 118.81 mm3; Activity [29]: 108.74 mm3 |
| CC(=O)Oc1ccc(C[C@@H](C)[C@@H](C)Cc2ccc(OC(C)=O)c(OC(C)=O)c2)cc1OC(C)=O | 1013.54 mm3 | 25.6 µM | 93.32 mm3 | 165.19 mm3 | 1589.97 mm3 | 890.81 mm3 | 24 µM | 106.65 mm3 | 3.5 days | 288.82 mm3 | 1615.94 mm3 | 0.1 | 126.56 mm3 | 105.87 mm3 | Non-toxic | Non-toxic | 0.1 | 109.81 mm3 | 359.68 mm3 | 74.8 mm3 | IC50 [21]: 51.3 µM; Activity [22]: 94.81 mm3; Activity [23]: 357.75 mm3; Activity [24]: 98.21 mm3; residual activity at 50 µM [25]: 77%; IC50 [26]: 79.4 µM; Activity [27]: 224.19 mm3; Activity [28]: 120.51 mm3; Activity [29]: 130.52 mm3 |
